Test results as given in ChEMBL document CHEMBL1817614, “Inhibitory effects of chalcone glycosides isolated from Brassica rapa L. 'hidabeni' and their synthetic derivatives on LPS-induced NO production in microglia” (Bioorg Med Chem, 2011).
The source made the active and inactive calls. The calls are words filed in the database; no cut-off is given here.

Legend:
HAPI [1] = test: Antiinflammatory activity in rat HAPI cells assessed as inhibition of LPS-induced iNOS mRNA expression at 50 uM treated 30 mins before LPS challenge measured after 6 hrs by RT-PCR analysis; assay type: functional, cell-based
Outline: (§1)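 HAPI cells were seeded in 1% FCS DMEM and treated the next day. Compound (50 µM) was present 30 min before and during LPS (100 ng/mL) for 6 h. RT-PCR used GAPDH normalization. IFN-β ran 35 cycles with anneal at 54 °C; IL-1β ran 30 cycles with anneal at 58 °C. Data are % of LPS alone, mean SEM, n = 3.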

HAPI [2] = test: Antiinflammatory activity in rat HAPI cells assessed as inhibition of LPS-induced nitric oxide production at 50 uM treated 30 mins before LPS challenge measured after 24 hrs by Griess method; assay type: functional, cell-based
Outline: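 About 1.0 × 10⁵ HAPI cells per well were seeded in 1% FCS DMEM. The next day, compound (50 µM) was present 30 min before and during LPS (100 ng/mL) for 24 h. Medium nitrite was read by Griess kit. Data are fold induction vs untreated cells, mean SD, n = 3 or 4.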

HAPI [3] = test: Antiinflammatory activity in rat HAPI cells assessed as inhibition of LPS-induced IL1-beta mRNA expression at 50 uM treated 30 mins before LPS challenge measured after 6 hrs by RT-PCR analysis; assay type: functional, cell-based; outline: as §1
HAPI [4] = test: Inhibition of LPS-induced NF-kappaB nuclear translocation in rat HAPI cell nuclear extracts at 50 uM treated 30 mins before LPS challenge measured after 3 hrs by immunoblot analysis; assay type: cell-based
Outline: (§2)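 Compound (50 µM) or vehicle was given 30 min before LPS (100 ng/mL) for 3 h. Nuclear extracts were made by NP-40 lysis and 0.4 M NaCl HEPES pH 7.8 extraction. Extract (10 µg) was immunoblotted for NF-κB p65 or STAT1 (1:1,000), with ABC chemiluminescence detection. Blots shown represent three experiments.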

HAPI [5] = test: Inhibition of LPS-induced ERK phosphorylation in rat HAPI cell lysates at 50 uM treated 30 mins before LPS challenge measured after 1 hr by immunoblot analysis; assay type: cell-based
Outline: (§3)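 Compound (50 µM) or vehicle was given 30 min before LPS (100 ng/mL) for 1 h. Whole-cell lysates were made in Tris pH 7.4 Triton buffer with phosphatase inhibitors. Lysate (40 µg) was run on SDS-PAGE and immunoblotted with phospho-specific and total MAPK antibodies (1:1,000), biotin secondary/ABC and chemiluminescence. Blots shown represent three experiments.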

HAPI [6] = test: Inhibition of LPS-induced JNK phosphorylation in rat HAPI cell lysates at 50 uM treated 30 mins before LPS challenge measured after 1 hr by immunoblot analysis; assay type: cell-based; outline: as §3
HAPI [7] = test: Inhibition of LPS-induced p38 phosphorylation in rat HAPI cell lysates at 50 uM treated 30 mins before LPS challenge measured after 1 hr by immunoblot analysis; assay type: cell-based; outline: as §3
HAPI [8] = test: Inhibition of LPS-induced STAT1 nuclear translocation in rat HAPI cell nuclear extracts at 50 uM treated 30 mins before LPS challenge measured after 3 hrs by immunoblot analysis; assay type: cell-based; outline: as §2
HAPI [9] = test: Antiinflammatory activity in rat HAPI cells assessed as inhibition of LPS-induced IFN-R mRNA expression at 50 uM treated 30 mins before LPS challenge measured after 6 hrs by RT-PCR analysis; assay type: functional, cell-based
Outline: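 Cells were seeded in 1% FCS DMEM and treated the next day. Compound (50 µM) was present 30 min before and during LPS (100 ng/mL) for 6 h. IFN-R RT-PCR ran 35 cycles with anneal at 55 °C and was normalized to GAPDH. Data are fold change vs untreated cells, mean SEM, n = 3.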

HAPI [10] = test: Antiinflammatory activity in rat HAPI cells assessed as inhibition of IFN-gamma-induced iNOS mRNA expression at 50 uM treated 30 mins before LPS challenge measured after 8 hrs by RT-PCR analysis; assay type: functional, cell-based
Outline: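 HAPI rat microglia were grown in DMEM with 10% heat-inactivated FCS at 37 °C. Compound (50 µM) was added 30 min before and kept during IFN-γ (100 ng/mL) for 8 h. Total RNA was taken for RT-PCR, gel densitometry and normalization to GAPDH. Data are % of IFN-γ alone, mean SEM, n = 3.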

HAPI [11] = test: Inhibition of LPS-induced STAT1 phosphorylation in rat HAPI cell lysates at 50 uM treated 30 mins before LPS challenge measured after 3 hrs by immunoblot analysis

**Q.** How did the inhibition (HAPI [1]) turn out when `COc1cc(C(C)=O)cc(OC)c1O[C@@H]1O[C@H](CO)[C@@H](O)[C@H](O)[C@H]1O` was run?
**A.** Its inhibition is “Active”.

**Q.** What does the source list for `COc1ccc(/C=C/C(=O)c2ccc(O[C@@H]3O[C@H](CO)[C@@H](O)[C@H](O)[C@H]3O)c(OC)c2)cc1`?
**A.** inhibition (HAPI [1]): Active; inhibition (HAPI [2]): Active; inhibition (HAPI [3]): Active; inhibition (HAPI [4]): inactive; inhibition (HAPI [5]): inactive; inhibition (HAPI [6]): inactive; inhibition (HAPI [7]): inactive; inhibition (HAPI [8]): Active; inhibition (HAPI [9]): inactive; inhibition (HAPI [10]): Active; inhibition (HAPI [11]): Active

**Q.** What does the source list for `COc1cc(C(=O)/C=C/c2ccc(O)cc2)ccc1O[C@@H]1O[C@H](CO)[C@@H](O)[C@H](O)[C@H]1O`?
**A.** inhibition (HAPI [1]): Active; inhibition (HAPI [2]): Active

**Q.** For `CC(=O)c1ccc(O[C@@H]2O[C@H](CO)[C@@H](O)[C@H](O)[C@H]2O)cc1`, which inhibition (HAPI [1]) is on record?
**A.** The inhibition was “Active”.

**Q.** `COc1cc(C(=O)/C=C/c2ccc(O[C@@H]3O[C@H](CO)[C@@H](O)[C@H](O)[C@H]3O)cc2)ccc1O[C@@H]1O[C@H](CO)[C@@H](O)[C@H](O)[C@H]1O` was tested. Which inhibition (HAPI [1]) did it give?
**A.** The inhibition was “Active”.

**Q.** Which inhibition (HAPI [1]) does the source give for `COc1cc(C(=O)/C=C/c2ccccc2)ccc1O[C@@H]1O[C@H](CO)[C@@H](O)[C@H](O)[C@H]1O` here?
**A.** The inhibition was “Active”.

**Q.** What about the inhibition (HAPI [2]) of the same compound?
**A.** Its inhibition is “Active”.

**Q.** What about the inhibition (HAPI [10]) of the same compound?
**A.** The inhibition was “Active”.

**Q.** Which inhibition (HAPI [1]) does the source give for `CC1=CC(=O)CC(C)(C)[C@@]1(O)/C=C/[C@H](C)O[C@@H]1O[C@H](CO)[C@@H](O)[C@H](O)[C@H]1O` here?
**A.** Its inhibition is “Active”.
